Calls of active or inactive are those of the source. The rule behind the calls is not given here.

Data set [1] is described as follows: Intrinsic hepatic clearance in human. It counts as ADME. The procedure, abridged:
(§1)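 Scaled from microsomal intrinsic clearance: CLint,in vitro × microsomal protein per g liver × liver weight per kg body weight.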

Data set [2] concerns the target Leucine-rich repeat serine/threonine-protein kinase 2 (Homo sapiens, UniProt Q5S007). Briefly: Inhibition of human LRRK2 using [RLGRDKYKTLRQIRQ] as substrate in presence of [gamma33P]ATP by hotspot assay.
The nature of data set [3]: Intrinsic clearance in rat liver microsomes assessed as per mg of protein incubated for 10 mins followed by potassium phosphate buffer addition and measured after 5 to 60 mins by LC-MS/MS analysis. In kind it is ADME, Microsome. The following applies: read-out: CLH. A digest of the protocol: (§2)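 Rat, dog, monkey or human liver microsomes pre-incubated with compound at 37 °C for 10 min; reaction started after pre-warming and stopped at 5, 15, 30, 60 min with chilled quench containing tolbutamide and labetalol. No-cofactor control in 100 mM potassium phosphate for 60 min. LC-MS/MS analysis; first-order fit: k = −slope, T1/2 = 0.693/k, CLint = k/microsomal protein concentration.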

For data set [4], the target named is Mitogen-activated protein kinase kinase kinase 14 (Homo sapiens, UniProt Q99558). Put plainly: Inhibition of recombinant N-terminal GST-fused human NIK (319 to 947 residues) expressed in baculovirus expression system incubated for 120 mins in presence of ATP by ADP-glo based luminescence assay. A digest of the protocol: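 ADP-Glo luminescence assay with recombinant human MAP3K14. Buffer: Tris pH 7.5, 2 mM DTT, 2 mM MgCl₂, 100 µM Na₃VO₄, 0.02 mg/mL BSA, 5% DMSO; ATP 10 µM. Reaction 120 min at room temperature; ADP-Glo reagent 40 min, then detection reagent 40 min. Mean ± SD from two independent experiments.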
Sequence of Mitogen-activated protein kinase kinase kinase 14 (Q99558 whole entry, the tested form may be a part): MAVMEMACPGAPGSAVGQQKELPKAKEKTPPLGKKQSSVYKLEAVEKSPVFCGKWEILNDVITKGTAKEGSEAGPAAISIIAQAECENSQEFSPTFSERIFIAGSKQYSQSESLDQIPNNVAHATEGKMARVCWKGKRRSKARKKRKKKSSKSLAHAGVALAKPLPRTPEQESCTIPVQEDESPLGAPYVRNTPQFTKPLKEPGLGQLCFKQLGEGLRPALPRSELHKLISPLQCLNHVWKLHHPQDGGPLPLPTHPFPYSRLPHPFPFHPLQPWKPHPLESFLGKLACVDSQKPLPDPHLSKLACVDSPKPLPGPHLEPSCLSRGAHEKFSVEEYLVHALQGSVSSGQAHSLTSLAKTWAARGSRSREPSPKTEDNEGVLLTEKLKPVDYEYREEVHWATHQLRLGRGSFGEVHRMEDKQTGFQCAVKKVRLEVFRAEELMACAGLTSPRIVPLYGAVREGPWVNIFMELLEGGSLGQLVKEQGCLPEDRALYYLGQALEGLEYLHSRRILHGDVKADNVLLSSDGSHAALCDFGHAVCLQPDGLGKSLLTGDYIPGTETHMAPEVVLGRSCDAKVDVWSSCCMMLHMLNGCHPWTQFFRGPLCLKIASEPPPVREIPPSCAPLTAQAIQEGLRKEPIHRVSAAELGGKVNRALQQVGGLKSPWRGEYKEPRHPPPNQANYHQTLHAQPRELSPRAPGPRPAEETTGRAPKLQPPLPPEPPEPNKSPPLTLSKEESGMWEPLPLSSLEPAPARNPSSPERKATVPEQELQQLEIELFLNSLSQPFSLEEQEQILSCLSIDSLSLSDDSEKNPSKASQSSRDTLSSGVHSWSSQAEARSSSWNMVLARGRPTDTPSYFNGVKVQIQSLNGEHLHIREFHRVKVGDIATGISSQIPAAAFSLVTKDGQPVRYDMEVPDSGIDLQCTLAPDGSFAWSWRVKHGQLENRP
On the technique in general: In ADP-Glo the light output rises with the ADP produced.

The species entered for data set [5] is Homo sapiens. Put plainly: Selectivity ratio of IC50 for human JAK1 to IC50 for human NIK.
A short description of data set [6]: Intrinsic hepatic clearance in dog. In kind it is ADME, Canis lupus familiaris. Conditions: in vivo. The procedure, abridged:
as §1

The nature of data set [7]: Intrinsic clearance in dog liver microsomes assessed as per mg of protein incubated for 10 mins followed by potassium phosphate buffer addition and measured after 5 to 60 mins by LC-MS/MS analysis. It counts as ADME, Canis lupus familiaris, Microsome. Conditions: read-out: CLH. The procedure, abridged:
as §2
(In general: Liver microsomes are vesicles of endoplasmic reticulum, rich in cytochrome P450 enzymes.)

The test system of the next data set is J774. Briefly: Antiinflammatory activity in mouse J774 cells assessed as reduction in LPS-induced NOS2 mRNA level by SYBR green dye-based quantitative PCR analysis. It counts as functional, cell-based. The procedure, abridged: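 LPS-stimulated J774 macrophages; mRNA quantified by qPCR using 4 µL cDNA plus 16 µL master mix per reaction. Mean ± SD of three biological replicates; significance by two-tailed Student's t-test against the model group.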

In data set [8] the test system is Mus musculus. Put plainly: Suppression of IMQ-induced epidermal acanthosis in ig dosed C57 mouse model of psoriasis assessed as reduction in epidermal thickness administered once daily starting from day 3 post IMQ-challenge and measured 2 days post-last dose of IMQ by hematoxylin-eosin staining based confocal laser scanning microscopy. It counts as functional, organism-based. A digest of the protocol: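 IMQ-induced C57 mice (5% cream 7 days; 60 or 120 mg/kg i.g. daily from day 3, n = 6). Formalin-fixed, paraffin-embedded back skin cut at 3 µm and H&E stained. Epidermal thickness measured in six randomly chosen fields; blind evaluation by two pathologists.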

The target in data set [9] is T1, Tyrosine-protein kinase JAK3 (Homo sapiens, UniProt P52333).
T1 sequence (P52333 whole entry): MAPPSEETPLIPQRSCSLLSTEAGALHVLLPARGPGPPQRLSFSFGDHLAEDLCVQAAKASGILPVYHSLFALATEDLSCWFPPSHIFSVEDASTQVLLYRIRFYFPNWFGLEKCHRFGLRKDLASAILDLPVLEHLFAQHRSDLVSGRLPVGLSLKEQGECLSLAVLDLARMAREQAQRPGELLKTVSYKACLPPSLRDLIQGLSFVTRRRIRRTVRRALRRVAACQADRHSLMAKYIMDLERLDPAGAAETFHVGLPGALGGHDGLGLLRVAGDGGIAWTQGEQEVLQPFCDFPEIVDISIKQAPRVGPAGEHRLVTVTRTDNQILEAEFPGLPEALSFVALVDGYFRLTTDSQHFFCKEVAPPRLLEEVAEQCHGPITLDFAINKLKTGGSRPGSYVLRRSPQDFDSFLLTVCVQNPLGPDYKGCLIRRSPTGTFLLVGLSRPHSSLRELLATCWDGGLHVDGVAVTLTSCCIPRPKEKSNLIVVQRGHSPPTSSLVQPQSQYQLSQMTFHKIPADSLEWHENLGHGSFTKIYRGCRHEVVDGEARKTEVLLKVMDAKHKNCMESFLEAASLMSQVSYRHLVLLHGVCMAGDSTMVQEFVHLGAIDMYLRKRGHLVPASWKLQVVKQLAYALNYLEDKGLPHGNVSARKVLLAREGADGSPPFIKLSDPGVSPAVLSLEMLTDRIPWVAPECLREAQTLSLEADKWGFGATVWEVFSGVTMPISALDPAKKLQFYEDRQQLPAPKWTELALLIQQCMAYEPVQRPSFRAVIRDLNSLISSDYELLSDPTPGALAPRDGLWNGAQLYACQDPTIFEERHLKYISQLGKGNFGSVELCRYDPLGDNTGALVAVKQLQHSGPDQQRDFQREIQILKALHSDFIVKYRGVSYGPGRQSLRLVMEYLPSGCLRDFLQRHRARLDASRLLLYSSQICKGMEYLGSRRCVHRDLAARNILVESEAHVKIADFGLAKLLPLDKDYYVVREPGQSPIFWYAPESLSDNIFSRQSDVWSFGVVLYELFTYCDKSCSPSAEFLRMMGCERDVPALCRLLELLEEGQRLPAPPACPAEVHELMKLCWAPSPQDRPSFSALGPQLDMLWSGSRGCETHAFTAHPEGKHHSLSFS
Briefly: Inhibition of human JAK3 using [GGEEEEYFELVKKKK] as substrate in presence of [gamma33P]ATP by hotspot assay.

In the next data set the target is Activated CDC42 kinase 1 (Homo sapiens, UniProt Q07912). Briefly: Inhibition of human ACK1 using [EAIYAAPFAKKK] as substrate in presence of [gamma33P]ATP by hotspot assay.
Sequence of Activated CDC42 kinase 1 (Q07912 whole entry): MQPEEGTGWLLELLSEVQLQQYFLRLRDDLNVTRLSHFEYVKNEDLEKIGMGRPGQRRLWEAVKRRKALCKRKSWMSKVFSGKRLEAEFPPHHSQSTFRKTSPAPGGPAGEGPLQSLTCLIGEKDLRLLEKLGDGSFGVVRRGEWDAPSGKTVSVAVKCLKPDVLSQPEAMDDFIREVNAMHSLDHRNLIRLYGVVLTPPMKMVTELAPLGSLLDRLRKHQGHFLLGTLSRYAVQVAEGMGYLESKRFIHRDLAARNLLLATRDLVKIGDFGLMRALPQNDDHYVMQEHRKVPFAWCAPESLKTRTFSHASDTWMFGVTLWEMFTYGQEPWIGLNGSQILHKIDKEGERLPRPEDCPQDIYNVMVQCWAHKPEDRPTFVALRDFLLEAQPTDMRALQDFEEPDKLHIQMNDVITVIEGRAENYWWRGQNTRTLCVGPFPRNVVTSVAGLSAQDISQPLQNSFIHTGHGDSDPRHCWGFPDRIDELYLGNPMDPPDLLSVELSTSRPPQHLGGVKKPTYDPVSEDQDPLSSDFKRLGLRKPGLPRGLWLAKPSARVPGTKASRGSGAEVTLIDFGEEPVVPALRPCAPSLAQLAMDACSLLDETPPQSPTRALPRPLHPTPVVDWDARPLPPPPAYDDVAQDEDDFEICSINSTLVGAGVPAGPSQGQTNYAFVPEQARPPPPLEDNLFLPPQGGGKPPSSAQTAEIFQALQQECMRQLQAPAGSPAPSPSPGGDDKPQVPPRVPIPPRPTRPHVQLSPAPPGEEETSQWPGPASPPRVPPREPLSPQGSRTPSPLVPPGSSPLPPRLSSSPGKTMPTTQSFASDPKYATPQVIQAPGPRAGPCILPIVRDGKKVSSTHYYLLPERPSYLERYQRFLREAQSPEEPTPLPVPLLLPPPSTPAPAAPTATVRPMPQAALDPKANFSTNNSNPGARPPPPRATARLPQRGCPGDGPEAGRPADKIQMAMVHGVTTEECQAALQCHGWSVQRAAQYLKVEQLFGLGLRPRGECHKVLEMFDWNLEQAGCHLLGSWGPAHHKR
Data set [10] in a line: Cmax in Sprague-Dawley rat at 10 mg/kg, po administered via gavage measured at 0.833 hrs by LC-MS/MS analysis. In kind it is ADME, organism-based. Also on record: dose 10 mg/kg, route oral. Conditions: in vivo.
Data set [11] can be described thus: Half life in Sprague-Dawley rat at 10 mg/kg, po administered via gavage by LC-MS/MS analysis. In kind it is ADME, organism-based. The following applies: in vivo.
A short description of data set [12]: Initial plasma concentration in Sprague-Dawley rat at 1 mg/kg, iv administered as single bolus dose by LC-MS/MS analysis. It counts as ADME, organism-based.
Data set [13] has as its system Mus musculus. Put plainly: Suppression of IMQ-induced psoriasis in ig dosed C57 mouse assessed as reduction in serum IL-17A level administered once daily starting from day 3 post IMQ-challenge and measured 2 days post-last dose of IMQ by ELISA. In kind it is functional, organism-based. A digest of the protocol:
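IMQ-induced C57 mice (5% cream 7 days; 60 or 120 mg/kg i.g. daily from day 3). Blood collected at end of dosing, held 12 h at 4 °C, centrifuged; serum IL-17A by ELISA. Mean ± SEM.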
(In general: ELISA stands for enzyme-linked immunosorbent assay.)

Data set [14] is filed under the species Homo sapiens. Briefly: Selectivity ratio of IC50 for human LRRK2 to IC50 for human NIK.
The nature of data set [15]: Intrinsic clearance in human liver microsomes assessed per mg of protein incubated for 10 mins followed by potassium phosphate buffer addition and measured after 5 to 60 mins by LC-MS/MS analysis. In kind it is ADME, Microsome. The following applies: read-out: CLH. The procedure, abridged:
as §2

Sequence of Leucine-rich repeat serine/threonine-protein kinase 2 (Q5S007 whole entry): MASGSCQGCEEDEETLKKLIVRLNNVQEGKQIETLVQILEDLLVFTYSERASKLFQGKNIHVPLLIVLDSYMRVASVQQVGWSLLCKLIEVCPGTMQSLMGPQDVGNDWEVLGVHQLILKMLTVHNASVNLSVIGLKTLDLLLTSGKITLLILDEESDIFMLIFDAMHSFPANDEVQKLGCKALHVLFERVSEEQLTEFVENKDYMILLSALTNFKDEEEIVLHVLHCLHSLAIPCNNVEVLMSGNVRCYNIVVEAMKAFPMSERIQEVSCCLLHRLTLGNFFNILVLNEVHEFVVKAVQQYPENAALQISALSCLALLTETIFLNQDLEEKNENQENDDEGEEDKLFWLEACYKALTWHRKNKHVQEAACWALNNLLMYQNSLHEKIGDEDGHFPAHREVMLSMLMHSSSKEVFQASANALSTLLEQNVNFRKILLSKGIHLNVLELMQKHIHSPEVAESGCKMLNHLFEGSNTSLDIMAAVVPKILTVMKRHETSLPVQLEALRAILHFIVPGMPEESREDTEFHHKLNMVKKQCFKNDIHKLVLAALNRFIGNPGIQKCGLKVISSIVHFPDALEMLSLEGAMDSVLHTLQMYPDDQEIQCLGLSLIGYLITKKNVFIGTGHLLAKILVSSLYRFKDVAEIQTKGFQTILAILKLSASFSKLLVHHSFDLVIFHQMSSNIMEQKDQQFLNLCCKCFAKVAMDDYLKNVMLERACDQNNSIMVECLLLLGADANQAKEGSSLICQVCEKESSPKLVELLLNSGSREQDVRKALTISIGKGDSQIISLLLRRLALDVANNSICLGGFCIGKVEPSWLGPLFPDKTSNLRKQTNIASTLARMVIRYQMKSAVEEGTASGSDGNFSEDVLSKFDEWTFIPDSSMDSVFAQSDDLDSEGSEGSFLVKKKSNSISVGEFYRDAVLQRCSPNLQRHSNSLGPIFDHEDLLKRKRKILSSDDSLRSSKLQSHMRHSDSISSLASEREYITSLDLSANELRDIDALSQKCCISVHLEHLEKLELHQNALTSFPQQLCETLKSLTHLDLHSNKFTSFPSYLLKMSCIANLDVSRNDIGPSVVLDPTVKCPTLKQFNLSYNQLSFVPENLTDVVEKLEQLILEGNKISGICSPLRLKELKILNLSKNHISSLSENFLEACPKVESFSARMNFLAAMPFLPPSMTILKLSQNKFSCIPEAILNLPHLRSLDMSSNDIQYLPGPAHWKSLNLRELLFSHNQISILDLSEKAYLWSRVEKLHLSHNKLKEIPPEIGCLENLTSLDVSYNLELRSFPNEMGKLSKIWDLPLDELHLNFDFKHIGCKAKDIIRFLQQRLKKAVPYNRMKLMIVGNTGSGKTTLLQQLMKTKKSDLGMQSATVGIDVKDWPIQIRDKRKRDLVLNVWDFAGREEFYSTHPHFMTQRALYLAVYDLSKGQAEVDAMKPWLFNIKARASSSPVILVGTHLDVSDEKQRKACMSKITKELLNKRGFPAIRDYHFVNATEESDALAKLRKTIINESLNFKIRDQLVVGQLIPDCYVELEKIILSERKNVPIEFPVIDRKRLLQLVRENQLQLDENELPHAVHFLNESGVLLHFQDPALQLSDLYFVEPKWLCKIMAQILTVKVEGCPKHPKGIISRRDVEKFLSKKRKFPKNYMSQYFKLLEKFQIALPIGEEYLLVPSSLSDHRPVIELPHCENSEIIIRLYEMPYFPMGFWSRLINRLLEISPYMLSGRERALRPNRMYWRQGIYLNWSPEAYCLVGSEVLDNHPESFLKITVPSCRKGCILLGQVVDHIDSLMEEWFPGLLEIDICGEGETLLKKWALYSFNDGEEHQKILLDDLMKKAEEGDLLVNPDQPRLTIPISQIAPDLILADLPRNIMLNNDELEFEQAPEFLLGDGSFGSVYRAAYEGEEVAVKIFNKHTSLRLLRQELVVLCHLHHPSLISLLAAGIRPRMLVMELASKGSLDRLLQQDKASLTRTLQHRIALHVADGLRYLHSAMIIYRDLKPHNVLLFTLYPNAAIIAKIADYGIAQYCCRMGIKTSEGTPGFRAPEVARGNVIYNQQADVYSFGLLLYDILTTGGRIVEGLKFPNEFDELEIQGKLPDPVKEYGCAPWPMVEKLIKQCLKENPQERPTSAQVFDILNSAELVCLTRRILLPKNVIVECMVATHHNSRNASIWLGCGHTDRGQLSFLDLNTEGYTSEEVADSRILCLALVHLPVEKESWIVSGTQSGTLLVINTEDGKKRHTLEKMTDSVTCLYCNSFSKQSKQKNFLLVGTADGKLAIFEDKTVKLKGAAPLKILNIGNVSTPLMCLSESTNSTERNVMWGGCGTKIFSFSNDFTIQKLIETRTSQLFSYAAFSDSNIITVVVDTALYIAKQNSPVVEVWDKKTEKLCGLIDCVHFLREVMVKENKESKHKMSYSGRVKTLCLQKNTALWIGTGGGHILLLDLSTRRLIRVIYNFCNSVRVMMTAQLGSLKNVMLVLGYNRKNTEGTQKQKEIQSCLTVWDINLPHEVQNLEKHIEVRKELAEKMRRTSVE

Turning to `CC(O)(C#Cc1ccc(N2CCOCC2)c(Nc2ncnc3[nH]ccc23)c1)c1nccs1` (racemic), the CLH came out at 30.6 mL/min/kg in data set [1] and 62.4 mL/min/kg in data set [6]. The IC50 in data set [2] worked out at 94.6 nM; in data set [4] it was 9.87 nM; in data set [9], 892 nM; at Activated CDC42 kinase 1, 192 nM. For the same compound, the microsomal CLint in data set [3] amounted to 45 µL/min/mg; in data set [7] it was 43.3 µL/min/mg; in data set [15] it was 32.4 µL/min/mg. The Ratio IC50 in the data set filed under Homo sapiens [5] and in the data set filed under Homo sapiens [14] was 4 to 20 each time. The result in the data set on J774 was Active. For the same compound, the inhibition result in the data set with Mus musculus [8] and with Mus musculus [13] was “Dose-dependent effect” each time. This compound also yielded a Cmax in data set [10] of 772 ng/mL. Also, the half-life in [11] was 1.39 h. This compound returned a C0 in data set [12] of 377 ng/mL.

A word on the IC50: it is the concentration at which inhibition is half-maximal. The Cmax is the highest concentration seen after dosing. By half-life is commonly meant the time in which the quantity being followed falls by half. Higher therefore signals slow loss.
